Experimental data of several laboratories.
Lines come from different studies, so protocols differ.
Target: Mitogen-activated protein kinase 14 (MAPK14, Homo sapiens, UniProt Q16539)

`O=C(NCC1CCOCC1)c1n[nH]cc1NC(=O)c1c(F)cccc1F` gave a remaining binding of 100% (binding, competition with immobilised ligand; 1 µM).
For `O=C(c1ccc(Nc2ncc(Cl)c(-c3cc4ccccc4s3)n2)cc1)N1CCC(N2CCCC2)CC1`, the remaining binding was 100% (binding, competition with immobilised ligand; 1 µM).
The remaining binding of `N[C@@H]1CCN(c2nccc(-c3cnn4ncccc34)n2)C1` is reported as 100% (binding; 1 µM).
The remaining binding of `CC(=O)Nc1c(C(C)=O)c(=O)n(C)c2nc(-c3ccc(Cl)cc3Cl)c(-c3ccc(Cl)cc3)cc12` is reported as 100% (cell-free assay, competition with immobilised ligand; 1 µM).
The remaining binding of `CC1CCCN1c1nccc(-c2cnn3ncccc23)n1` (centres unmarked) is reported as 100% (binding; 1 µM).
`O=C(O)c1cc(-c2ccc(C3CCNCC3)cc2)c2ccc(-c3ccc(C(F)(F)F)cc3)cc2c1` gave a remaining binding of 100% (cell-free assay, competition with immobilised ligand; 1 µM).
For `C[C@@H]1CCN(c2nccc(-c3cnn4ncccc34)n2)C1`, the remaining binding was 100% (binding; 1 µM).
For `O=C(Nc1ccc(Oc2ccc(F)cc2)cc1)N1CCc2ncccc2[C@H]1c1ccc(F)cc1`, the remaining binding was 100% (cell-free assay, competition with immobilised ligand; 1 µM).
With `CN(C)c1ncc(F)c(-c2cnn3ncccc23)n1` the remaining binding was 100% (binding; 1 µM).
`CCN1CCN(Cc2ccc(C(=O)Nc3ccc(C)c(Oc4ccc5c(c4)CC(=O)N5)c3)cc2C(F)(F)F)CC1` has a remaining binding of 18% (binding, competition with immobilised ligand; 1 µM).
With `Cc1cnc(Nc2ccc(C(=O)N3CCC(N4CCCC4)CC3)cc2)nc1-c1cc2ccccc2s1` the remaining binding was 100% (binding, competition with immobilised ligand; 1 µM).
`O=C(N1CCS(=O)(=O)CC1)N1C[C@H](c2ccc(OC(F)(F)F)cc2)C[C@H](c2nc(C3CC3)no2)C1` gave a remaining binding of 100% (cell-free assay, competition with immobilised ligand; 1 µM).
`CN(C)c1nccc(-c2cnn3ncccc23)n1` gave a remaining binding of 91% (binding; 1 µM).
With `c1cncc(-c2cccc(Nc3nccc(NC4CCCCC4)n3)c2)c1` the remaining binding was 85% (binding, competition with immobilised ligand; 10 µM).
For `C[C@@H]1CN(c2ccc3ncc(-c4ccc5[nH]nc(C6CC6)c5c4)n3n2)C[C@H](C)O1`, the remaining binding was 100% (binding, competition with immobilised ligand; 50 nM).
With `CNCc1ccccc1-c1csc([C@H](C)Nc2nc(C)nc3cc(OC)c(OC)cc23)c1` the remaining binding was 100% (cell-free assay, competition with immobilised ligand; 1 µM).
With `COc1cnc(Nc2cccc(S(N)(=O)=O)c2)nc1N1CCN(c2ccccc2)CC1` the remaining binding was 100% (binding, competition with immobilised ligand; 1 µM).
